In brackets after ≈: the same amount, converted by molar mass.
Experiments:
Salmonella typhimurium = assay: Antibacterial activity against Salmonella enterica serovar Typhimurium; assay type: functional, Salmonella enterica subsp. enterica serovar Typhimurium
Method in brief: (§1)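 Broth microdilution MIC following CLSI guidelines, in cation-adjusted Mueller-Hinton broth, incubated at 35°C. Recent clinical isolates and reference strains, with identity confirmed by automated and standard microbiological methods. Results reported as MIC range, MIC50 and MIC90.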

Hoylesella oralis = assay: Antibacterial activity against Prevotella oralis; assay type: functional
Method in brief: (§2)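 Anaerobic broth microdilution MIC following CLSI guidelines, in supplemented Brucella broth. Run in an anaerobe chamber under 5% CO2, 5% H2 and 90% N2 at 35°C, and read after 48 h. Reported as MIC range, MIC50 and MIC90.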

Enterococcus faecalis [1] = assay: Antibacterial activity against VanB-resistant Enterococcus faecalis; assay type: functional
Method in brief: (§3)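 Broth microdilution MIC per CLSI guidelines, incubated at 35°C. Cation-adjusted Mueller-Hinton broth for nonfastidious organisms and staphylococci. Streptococci tested in the same broth with 3% lysed horse blood. Anaerobes tested in supplemented Brucella broth inside an anaerobe chamber (5% CO2, 5% H2, 90% N2), read after 48 h. Strains were mainly recent clinical isolates with confirmed identity.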

[2] = tested on: Staphylococcus epidermidis; assay: Antibacterial activity against oxacillin-resistant Staphylococcus epidermidis; assay type: functional; method in brief: as §3
Bacteroides ovatus = assay: Antibacterial activity against Bacteroides ovatus; assay type: functional; method in brief: as §2
Neisseria gonorrhoeae = assay: Antibacterial activity against Neisseria gonorrhoeae; assay type: functional
Method in brief: (§4)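 MIC by broth microdilution in gonococcal broth, incubated at 35°C in 5% CO2. Reported as MIC range, MIC50 and MIC90.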

Moraxella catarrhalis = assay: Antibacterial activity against beta-lactamase negative Moraxella catarrhalis; assay type: functional
[3] = tested on: Parabacteroides distasonis; assay: Antimicrobial activity against Bacteroides distasonis; assay type: functional
Method in brief: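 Anaerobic broth microdilution MIC following CLSI guidelines, in supplemented Brucella broth. Incubated at 35°C in a chamber under 5% CO2, 5% H2 and 90% N2. Read after 48 h.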

Morganella morganii = assay: Antibacterial activity against Morganella morganii; assay type: functional; method in brief: as §1
Staphylococcus aureus [4] = assay: Antibacterial efficacy against ciprofloxacin and methicillin-resistant Staphylococcus aureus SA2017 infected orally dosed CD1 mouse model; assay type: functional
Method in brief: (§5)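 Sepsis model in female CD1 mice (6–8 weeks, 18–22 g). Lethal i.p. challenge (0.5 ml) at ≥100 median lethal doses. Streptococci were given in Todd-Hewitt broth; other organisms were given with 20% hog gastric mucin. A single oral gavage dose (0.5 ml, in 0.5% methylcellulose) was given at the time of challenge. The PD50 (mg/kg) was calculated by probit analysis.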

Pseudomonas aeruginosa = assay: Antibacterial activity against Pseudomonas aeruginosa; assay type: functional; method in brief: as §1
Cutibacterium acnes = assay: Antibacterial activity against Propionibacterium acnes; assay type: functional
[5] = tested on: Peptostreptococcus anaerobius; assay: Antibacterial activity against Peptostreptococcus anaerobius; assay type: functional; method in brief: as §2
Serratia marcescens = assay: Antibacterial activity against Serratia marcescens; assay type: functional; method in brief: as §1
Streptococcus pyogenes = assay: Antibacterial efficacy against Streptococcus pyogenes C203 infected orally dosed CD1 mouse model; assay type: functional; conditions: C203, po; method in brief: as §5
Enterococcus faecium = assay: Antibacterial activity against Enterococcus faecium; assay type: functional; method in brief: as §3
Enterobacter cloacae = assay: Antibacterial activity against Enterobacter cloacae; assay type: functional; method in brief: as §1
Streptococcus mitis = assay: Antibacterial activity against Streptococcus mitis; assay type: functional
Method in brief: (§6)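 Broth microdilution MIC following CLSI guidelines, in cation-adjusted Mueller-Hinton broth with 3% lysed horse blood. Plates incubated at 35°C. Clinical isolates and reference strains, with identity confirmed by standard microbiological methods.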

Klebsiella pneumoniae = assay: Antibacterial activity against beta-lactamase positive Klebsiella pneumoniae; assay type: functional
Method in brief: (§7)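 MIC by CLSI broth microdilution for nonfastidious organisms, in cation-adjusted Mueller-Hinton broth incubated at 35°C.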

Prevotella corporis = assay: Antibacterial activity against Prevotella corporis; assay type: functional; method in brief: as §2
Legionella pneumophila = assay: Antibacterial activity against Legionella pneumophila; assay type: functional
Method in brief: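 Broth microdilution MIC per CLSI guidelines, run in buffered yeast extract α-ketoglutarate broth at 35°C and read after 48 h.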

Staphylococcus aureus [6] = assay: Antibacterial activity against oxacillin-susceptible Staphylococcus aureus; assay type: functional; method in brief: as §7
Haemophilus influenzae = assay: Antibacterial activity against beta-lactamase positive Haemophilus influenzae; assay type: functional
Method in brief: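 Broth microdilution MIC following CLSI guidelines, in Haemophilus test medium at 35°C.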

Neisseria meningitidis = assay: Antibacterial activity against Neisseria meningitidis; assay type: functional; method in brief: as §4
Shigella sonnei = assay: Antibacterial activity against Shigella sonnei; assay type: functional; method in brief: as §1
Streptococcus salivarius = assay: Antibacterial activity against Streptococcus salivarius; assay type: functional; method in brief: as §6
Prevotella bivia = assay: Antibacterial activity against Prevotella bivia; assay type: functional; method in brief: as §2
Staphylococcus aureus [7] = assay: Antibacterial efficacy against methicillin-resistant Staphylococcus aureus SA1417 infected orally dosed CD1 mouse model; assay type: functional; method in brief: as §5
Staphylococcus aureus [8] = assay: Antibacterial efficacy against methicillin-susceptible Staphylococcus aureus UC76 infected orally dosed CD1 mouse model; assay type: functional; conditions: UC76, po; method in brief: as §5
Proteus mirabilis = assay: Antibacterial activity against Proteus mirabilis; assay type: functional; method in brief: as §1
[9] = tested on: Bacteroides thetaiotaomicron; assay: Antibacterial activity against Bacteroides thetaiotaomicron; assay type: functional; method in brief: as §2
Prevotella buccae = assay: Antibacterial activity against Prevotella buccae; assay type: functional; conditions: Segatella buccae; method in brief: as §2
Streptococcus pneumoniae = assay: Antibacterial efficacy against Streptococcus pneumoniae SVI infected orally dosed CD1 mouse model; assay type: functional; conditions: po; method in brief: as §5
[10] = tested on: Fusobacterium necrophorum; assay: Antibacterial activity against Fusobacterium necrophorum; assay type: functional; method in brief: as §2
Enterococcus faecalis [11] = assay: Antibacterial efficacy against Enterococcus faecalis MGH2 infected orally dosed CD1 mouse model; assay type: functional; method in brief: as §5
Corynebacterium sp. = assay: Antibacterial activity against Corynebacterium sp.; assay type: functional
Method in brief: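 Broth microdilution MIC following CLSI guidelines, in cation-adjusted Mueller-Hinton broth containing 3% lysed horse blood, incubated at 35°C. Clinical isolates with identity confirmed. Reported as MIC range, MIC50 and MIC90.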

Finegoldia magna = assay: Antibacterial activity against Peptostreptococcus magnus; assay type: functional; method in brief: as §2
Enterococcus faecalis [12] = assay: Antibacterial activity against beta-lactamase positive Enterococcus faecalis; assay type: functional; method in brief: as §7
Streptococcus equinus = assay: Antibacterial activity against Streptococcus bovis; assay type: functional; method in brief: as §6

Cc1c(N2CC[C@@H]([C@H](C)N)C2)c(F)cc2c(=O)n(N)c(=O)n(C3CC3)c12
MIC50 (Salmonella typhimurium): 0.5 µg/mL (≈ 1.38 µM) | MIC90 (Salmonella typhimurium): 1 µg/mL (≈ 2.77 µM) | MIC50 (Hoylesella oralis): 0.25 µg/mL (≈ 0.692 µM) | MIC90 (Hoylesella oralis): 1 µg/mL (≈ 2.77 µM) | MIC50 (Enterococcus faecalis [1]): 0.25 µg/mL (≈ 0.692 µM) | MIC90 (Enterococcus faecalis [1]): 0.25 µg/mL (≈ 0.692 µM) | MIC50 [2]: 0.125 µg/mL (≈ 0.346 µM) | MIC90 [2]: 0.125 µg/mL (≈ 0.346 µM) | MIC50 (Bacteroides ovatus): 4 µg/mL (≈ 11.1 µM) | MIC90 (Bacteroides ovatus): 16 µg/mL (≈ 44.3 µM) | MIC50 (Neisseria gonorrhoeae): 0.25 µg/mL (≈ 0.692 µM) | MIC90 (Neisseria gonorrhoeae): 0.5 µg/mL (≈ 1.38 µM) | MIC50 (Moraxella catarrhalis): 0.25 µg/mL (≈ 0.692 µM) | MIC90 (Moraxella catarrhalis): 0.5 µg/mL (≈ 1.38 µM) | MIC50 [3]: 4 µg/mL (≈ 11.1 µM) | MIC90 [3]: 16 µg/mL (≈ 44.3 µM) | MIC50 (Morganella morganii): 2 µg/mL (≈ 5.53 µM) | MIC90 (Morganella morganii): 8 µg/mL (≈ 22.1 µM) | MIC (Staphylococcus aureus [4]): 0.25 µg/mL (≈ 0.692 µM) | ED50 (Staphylococcus aureus [4]; read-out: PD50): 23 mg/kg | MIC50 (Pseudomonas aeruginosa): 4 µg/mL (≈ 11.1 µM) | MIC90 (Pseudomonas aeruginosa): 32 µg/mL (≈ 88.5 µM) | MIC50 (Cutibacterium acnes): 2 µg/mL (≈ 5.53 µM) | MIC90 (Cutibacterium acnes): 4 µg/mL (≈ 11.1 µM) | MIC [5]: 0.03 µg/mL (≈ 0.083 µM) | MIC50 (Serratia marcescens): 2 µg/mL (≈ 5.53 µM) | MIC90 (Serratia marcescens): 16 µg/mL (≈ 44.3 µM) | MIC (Streptococcus pyogenes): 0.015 µg/mL (≈ 0.0415 µM) | ED50 (Streptococcus pyogenes; read-out: PD50): 0.7 mg/kg | MIC50 (Enterococcus faecium): 1 µg/mL (≈ 2.77 µM) | MIC90 (Enterococcus faecium): 2 µg/mL (≈ 5.53 µM) | MIC50 (Enterobacter cloacae): 1 µg/mL (≈ 2.77 µM) | MIC90 (Enterobacter cloacae): 4 µg/mL (≈ 11.1 µM) | MIC50 (Streptococcus mitis): 0.03 µg/mL (≈ 0.083 µM) | MIC90 (Streptococcus mitis): 0.03 µg/mL (≈ 0.083 µM) | MIC50 (Klebsiella pneumoniae): 2 µg/mL (≈ 5.53 µM) | MIC90 (Klebsiella pneumoniae): 8 µg/mL (≈ 22.1 µM) | MIC50 (Prevotella corporis): 0.25 µg/mL (≈ 0.692 µM) | MIC90 (Prevotella corporis): 1 µg/mL (≈ 2.77 µM) | MIC50 (Legionella pneumophila): 0.25 µg/mL (≈ 0.692 µM) | MIC90 (Legionella pneumophila): 0.25 µg/mL (≈ 0.692 µM) | MIC50 (Staphylococcus aureus [6]): 0.125 µg/mL (≈ 0.346 µM) | MIC90 (Staphylococcus aureus [6]): 0.125 µg/mL (≈ 0.346 µM) | MIC50 (Haemophilus influenzae): 0.125 µg/mL (≈ 0.346 µM) | MIC90 (Haemophilus influenzae): 0.25 µg/mL (≈ 0.692 µM) | MIC50 (Neisseria meningitidis): 0.25 µg/mL (≈ 0.692 µM) | MIC90 (Neisseria meningitidis): 0.5 µg/mL (≈ 1.38 µM) | MIC50 (Shigella sonnei): 0.5 µg/mL (≈ 1.38 µM) | MIC90 (Shigella sonnei): 1 µg/mL (≈ 2.77 µM) | MIC50 (Streptococcus salivarius): 0.03 µg/mL (≈ 0.083 µM) | MIC90 (Streptococcus salivarius): 0.03 µg/mL (≈ 0.083 µM) | MIC50 (Prevotella bivia): 0.25 µg/mL (≈ 0.692 µM) | MIC90 (Prevotella bivia): 1 µg/mL (≈ 2.77 µM) | MIC (Staphylococcus aureus [7]): 0.25 µg/mL (≈ 0.692 µM) | ED50 (Staphylococcus aureus [7]; read-out: PD50): 2.5 mg/kg | MIC (Staphylococcus aureus [8]): 0.06 µg/mL (≈ 0.166 µM) | ED50 (Staphylococcus aureus [8]; read-out: PD50): 1.9 mg/kg | MIC50 (Proteus mirabilis): 1 µg/mL (≈ 2.77 µM) | MIC90 (Proteus mirabilis): 2 µg/mL (≈ 5.53 µM) | MIC50 [9]: 4 µg/mL (≈ 11.1 µM) | MIC90 [9]: 16 µg/mL (≈ 44.3 µM) | MIC50 (Prevotella buccae): 0.25 µg/mL (≈ 0.692 µM) | MIC90 (Prevotella buccae): 1 µg/mL (≈ 2.77 µM) | MIC (Streptococcus pneumoniae): 0.015 µg/mL (≈ 0.0415 µM) | ED50 (Streptococcus pneumoniae; read-out: PD50): 2.7 mg/kg | MIC [10]: 0.06 µg/mL (≈ 0.166 µM) | MIC (Enterococcus faecalis [11]): 0.125 µg/mL (≈ 0.346 µM) | ED50 (Enterococcus faecalis [11]; read-out: PD50): 19 mg/kg | MIC50 (Corynebacterium sp.): 0.25 µg/mL (≈ 0.692 µM) | MIC90 (Corynebacterium sp.): 0.25 µg/mL (≈ 0.692 µM) | MIC (Finegoldia magna): 0.03 µg/mL (≈ 0.083 µM) | MIC (Enterococcus faecalis [12]): 0.06 µg/mL (≈ 0.166 µM) | MIC50 (Streptococcus equinus): 0.03 µg/mL (≈ 0.083 µM) | MIC90 (Streptococcus equinus): 0.03 µg/mL (≈ 0.083 µM)

Source: ChEMBL document CHEMBL1147105, “In vitro and in vivo activities of PD 0305970 and PD 0326448, new bacterial gyrase/topoisomerase inhibitors with potent antibacterial activities versus multidrug-resistant gram-positive and fastidious organism groups” (2007)
